Laboratory results from ChEMBL document CHEMBL1142492 (J Med Chem, 2008).

What was measured:
[1] = biological target: Serine/threonine-protein kinase SIK1 (Homo sapiens) (UniProt P57059); assay: Inhibition of SNF1LK at 3 uM
[2] = system: Proto-oncogene tyrosine-protein kinase receptor Ret (Homo sapiens), P07949 [M918T]; assay: Inhibition of RET M918T mutant at 3 uM
[3] = biological target: Aurora kinase C (Homo sapiens) (UniProt Q9UQB9); assay: Inhibition of AURKC at 3 uM
[4] = biological target: Serine/threonine-protein kinase B-raf (Homo sapiens) (UniProt P15056); assay: Inhibition of BRAF at 3 uM
[5] = biological target: Receptor tyrosine-protein kinase erbB-4 (Homo sapiens) (UniProt Q15303); assay: Inhibition of ERBB4 at 3 uM
Procedure, shortened: (§1)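 Single-concentration kinase panel scoring: each value is the percentage of enzyme activity remaining relative to a DMSO-only control. An activity statistically indistinct from DMSO control was scored "no hit".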

[6] = biological target: Calcium/calmodulin-dependent protein kinase type 1D (Homo sapiens) (UniProt Q8IU85); assay: Inhibition of CAMK1D at 3 uM
[7] = system: Tyrosine-protein kinase ABL1 (Homo sapiens), P00519 [M351T]; assay: Inhibition of ABL1 M351T mutant at 3 uM
[8] = biological target: Phosphatidylinositol 4,5-bisphosphate 3-kinase catalytic subunit delta isoform (Homo sapiens) (UniProt O00329); assay: Inhibition of PIK3CD at 3 uM
Chain of Phosphatidylinositol 4,5-bisphosphate 3-kinase catalytic subunit delta isoform (Homo sapiens) (O00329 whole entry, canonical isoform): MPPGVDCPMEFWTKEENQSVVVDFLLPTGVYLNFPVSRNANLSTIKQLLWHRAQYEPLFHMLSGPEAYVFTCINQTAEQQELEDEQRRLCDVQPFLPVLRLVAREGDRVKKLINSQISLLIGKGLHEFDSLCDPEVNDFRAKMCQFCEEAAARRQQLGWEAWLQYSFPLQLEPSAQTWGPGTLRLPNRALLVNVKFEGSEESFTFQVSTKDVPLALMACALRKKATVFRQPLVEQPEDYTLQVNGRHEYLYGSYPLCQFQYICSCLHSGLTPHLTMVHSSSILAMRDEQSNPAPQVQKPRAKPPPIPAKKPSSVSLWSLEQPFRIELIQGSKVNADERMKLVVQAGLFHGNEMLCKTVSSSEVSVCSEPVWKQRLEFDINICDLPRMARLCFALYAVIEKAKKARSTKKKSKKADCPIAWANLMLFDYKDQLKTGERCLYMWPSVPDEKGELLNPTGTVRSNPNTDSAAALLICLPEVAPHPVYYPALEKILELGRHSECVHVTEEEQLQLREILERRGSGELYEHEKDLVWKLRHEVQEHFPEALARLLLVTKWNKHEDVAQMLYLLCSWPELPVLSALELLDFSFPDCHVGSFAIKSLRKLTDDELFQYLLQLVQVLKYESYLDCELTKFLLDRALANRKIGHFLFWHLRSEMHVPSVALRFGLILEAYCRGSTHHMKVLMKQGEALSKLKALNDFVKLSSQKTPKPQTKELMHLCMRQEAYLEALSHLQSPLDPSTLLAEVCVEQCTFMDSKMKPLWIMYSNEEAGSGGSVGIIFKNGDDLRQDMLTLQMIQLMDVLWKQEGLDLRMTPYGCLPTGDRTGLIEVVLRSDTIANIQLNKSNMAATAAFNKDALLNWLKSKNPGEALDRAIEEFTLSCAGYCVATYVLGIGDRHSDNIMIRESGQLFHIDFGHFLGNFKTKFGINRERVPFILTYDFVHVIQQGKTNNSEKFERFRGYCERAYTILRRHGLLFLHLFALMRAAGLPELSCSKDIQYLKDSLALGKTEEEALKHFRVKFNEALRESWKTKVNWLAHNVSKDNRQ

[9] = biological target: Receptor-interacting serine/threonine-protein kinase 1 (Homo sapiens) (UniProt Q13546); assay: Inhibition of RIPK1 at 3 uM
[10] = biological target: Mitogen-activated protein kinase kinase kinase 11 (Homo sapiens) (UniProt Q16584); assay: Inhibition of MLK3 at 3 uM
[11] = biological target: Serine/threonine-protein kinase 17A (Homo sapiens) (UniProt Q9UEE5); assay: Inhibition of DRAK1 at 3 uM
[12] = biological target: Calcium/calmodulin-dependent protein kinase type 1 (Homo sapiens) (UniProt Q14012); assay: Inhibition of CAMK1 at 3 uM
[13] = biological target: cAMP-dependent protein kinase catalytic subunit PRKX (Homo sapiens) (UniProt P51817); assay: Inhibition of PRKX at 3 uM
[14] = biological target: Tyrosine-protein kinase ZAP-70 (Homo sapiens) (UniProt P43403); assay: Inhibition of ZAP70 at 3 uM
[15] = biological target: Adenosine receptor A1 (Homo sapiens) (UniProt P30542); assay: Inhibition of human adenosine A1 receptor at 3 uM
Procedure, shortened: (§2)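 Counter-screen binding/enzyme panel at single 3 μM, n=2; results as percent inhibition. Species per target as listed (rat NMDA, GABAA sites; human receptors, transporters; rabbit ACE).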

[16] = biological target: Histamine H1 receptor (Homo sapiens) (UniProt P35367); assay: Inhibition of human histamine H1 receptor at 3 uM
[17] = biological target: Serine/threonine-protein kinase STK11 (Homo sapiens) (UniProt Q15831); assay: Inhibition of LKB1 at 3 uM
[18] = biological target: B1 bradykinin receptor (Homo sapiens) (UniProt P46663); assay: Inhibition of human bradykinin B1 receptor at 3 uM; procedure, shortened: as §2
Chain of B1 bradykinin receptor (Homo sapiens) (P46663 whole entry): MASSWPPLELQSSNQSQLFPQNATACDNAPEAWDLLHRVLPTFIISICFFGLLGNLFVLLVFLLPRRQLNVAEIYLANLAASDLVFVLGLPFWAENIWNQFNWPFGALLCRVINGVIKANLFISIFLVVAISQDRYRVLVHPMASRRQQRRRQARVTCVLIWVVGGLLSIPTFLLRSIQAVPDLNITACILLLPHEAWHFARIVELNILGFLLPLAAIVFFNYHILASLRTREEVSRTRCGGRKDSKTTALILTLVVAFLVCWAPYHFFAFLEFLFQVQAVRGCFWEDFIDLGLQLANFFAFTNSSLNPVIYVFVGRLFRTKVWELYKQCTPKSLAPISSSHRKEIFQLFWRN

[19] = biological target: Focal adhesion kinase 1 (Homo sapiens) (UniProt Q05397); assay: Inhibition of PTK2 at 3 uM
[20] = biological target: Endothelin receptor type B (Homo sapiens) (UniProt P24530); assay: Inhibition of human endothelin ETB receptor at 3 uM; procedure, shortened: as §2
Chain of Endothelin receptor type B (Homo sapiens) (P24530 whole entry): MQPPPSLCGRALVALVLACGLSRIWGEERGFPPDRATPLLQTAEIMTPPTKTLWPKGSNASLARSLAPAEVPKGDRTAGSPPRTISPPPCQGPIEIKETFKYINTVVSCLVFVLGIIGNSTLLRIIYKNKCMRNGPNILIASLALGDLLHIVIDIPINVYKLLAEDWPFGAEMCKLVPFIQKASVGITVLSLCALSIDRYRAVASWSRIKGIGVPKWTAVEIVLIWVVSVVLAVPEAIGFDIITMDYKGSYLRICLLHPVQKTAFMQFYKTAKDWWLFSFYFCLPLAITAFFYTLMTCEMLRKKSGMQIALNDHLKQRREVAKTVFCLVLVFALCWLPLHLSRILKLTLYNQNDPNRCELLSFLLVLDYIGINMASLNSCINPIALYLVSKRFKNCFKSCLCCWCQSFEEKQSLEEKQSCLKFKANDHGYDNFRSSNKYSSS

[21] = biological target: MAP/microtubule affinity-regulating kinase 3 (Homo sapiens) (UniProt P27448); assay: Inhibition of MARK3 at 3 uM
[22] = biological target: Epidermal growth factor receptor (Homo sapiens) (UniProt P04626+P00533+Q15303+P21860); assay: Inhibition of EGFR L747-T751del,Sins mutant at 3 uM; format: protein assay
[23] = biological target: Serine/threonine-protein kinase PAK 3 (Homo sapiens) (UniProt O75914); assay: Inhibition of PAK3 at 3 uM
[24] = biological target: Serine/threonine-protein kinase 36 (Homo sapiens) (UniProt Q9NRP7); assay: Inhibition of STK36 at 3 uM
[25] = system: Tyrosine-protein kinase ABL1 (Homo sapiens), P00519 [Q252H]; assay: Inhibition of ABL1 Q252H mutant at 3 uM
[26] = biological target: RAF proto-oncogene serine/threonine-protein kinase (Homo sapiens) (UniProt P04049); assay: Inhibition of RAF1 at 3 uM
[27] = biological target: Platelet-derived growth factor receptor alpha (Homo sapiens) (UniProt P16234); assay: Inhibition of PDGFRA at 3 uM
Chain of Platelet-derived growth factor receptor alpha (Homo sapiens) (P16234 whole entry): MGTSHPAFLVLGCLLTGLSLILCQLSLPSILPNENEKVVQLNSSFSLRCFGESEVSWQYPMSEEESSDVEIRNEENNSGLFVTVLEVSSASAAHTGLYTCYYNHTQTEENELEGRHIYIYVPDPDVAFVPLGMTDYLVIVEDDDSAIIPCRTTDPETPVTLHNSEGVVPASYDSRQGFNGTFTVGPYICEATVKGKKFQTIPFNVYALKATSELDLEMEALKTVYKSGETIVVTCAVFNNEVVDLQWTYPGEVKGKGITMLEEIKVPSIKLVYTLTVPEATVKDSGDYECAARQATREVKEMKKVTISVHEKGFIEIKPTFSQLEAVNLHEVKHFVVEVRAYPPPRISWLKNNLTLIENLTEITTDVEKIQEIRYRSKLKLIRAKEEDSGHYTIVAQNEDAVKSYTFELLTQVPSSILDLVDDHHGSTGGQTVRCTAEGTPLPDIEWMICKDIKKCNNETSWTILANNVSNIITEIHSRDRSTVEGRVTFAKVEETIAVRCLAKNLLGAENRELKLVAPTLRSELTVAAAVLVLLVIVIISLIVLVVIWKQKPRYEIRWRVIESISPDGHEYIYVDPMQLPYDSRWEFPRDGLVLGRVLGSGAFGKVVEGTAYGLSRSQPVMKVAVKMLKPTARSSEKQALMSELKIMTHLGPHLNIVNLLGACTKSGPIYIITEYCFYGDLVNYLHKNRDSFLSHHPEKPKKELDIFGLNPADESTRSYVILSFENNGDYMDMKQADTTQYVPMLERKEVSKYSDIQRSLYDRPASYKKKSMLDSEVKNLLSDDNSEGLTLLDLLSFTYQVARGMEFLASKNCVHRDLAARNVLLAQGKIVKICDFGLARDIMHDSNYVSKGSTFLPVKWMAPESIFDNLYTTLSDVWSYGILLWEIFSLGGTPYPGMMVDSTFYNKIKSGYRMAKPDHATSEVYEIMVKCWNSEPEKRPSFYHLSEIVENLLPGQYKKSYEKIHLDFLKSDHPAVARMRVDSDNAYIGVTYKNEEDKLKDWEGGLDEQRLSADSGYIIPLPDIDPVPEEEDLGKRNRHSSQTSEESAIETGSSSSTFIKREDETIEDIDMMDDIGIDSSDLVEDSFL

[28] = biological target: Serine/threonine-protein kinase PLK3 (Homo sapiens) (UniProt Q9H4B4); assay: Inhibition of PLK3 at 3 uM
Chain of Serine/threonine-protein kinase PLK3 (Homo sapiens) (Q9H4B4 whole entry, looked up, the tested form may be a part): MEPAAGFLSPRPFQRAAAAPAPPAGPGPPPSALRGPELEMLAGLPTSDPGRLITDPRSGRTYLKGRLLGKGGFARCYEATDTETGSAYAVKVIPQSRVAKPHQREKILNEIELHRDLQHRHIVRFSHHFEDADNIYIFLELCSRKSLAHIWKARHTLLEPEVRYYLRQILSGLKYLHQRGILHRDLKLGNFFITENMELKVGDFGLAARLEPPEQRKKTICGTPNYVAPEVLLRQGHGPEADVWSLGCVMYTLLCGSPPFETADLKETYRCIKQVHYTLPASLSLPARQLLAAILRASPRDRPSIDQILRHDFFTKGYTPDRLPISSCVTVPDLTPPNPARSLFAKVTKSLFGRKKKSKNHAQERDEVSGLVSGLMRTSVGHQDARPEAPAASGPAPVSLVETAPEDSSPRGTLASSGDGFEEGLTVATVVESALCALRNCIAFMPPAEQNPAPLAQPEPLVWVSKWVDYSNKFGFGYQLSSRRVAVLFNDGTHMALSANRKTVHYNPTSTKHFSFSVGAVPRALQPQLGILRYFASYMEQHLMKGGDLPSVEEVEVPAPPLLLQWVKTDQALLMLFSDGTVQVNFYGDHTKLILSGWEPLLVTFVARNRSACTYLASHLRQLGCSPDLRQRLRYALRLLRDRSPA

[29] = biological target: Discoidin domain-containing receptor 2 (Homo sapiens) (UniProt Q16832); assay: Inhibition of DDR2 at 3 uM
[30] = biological target: Macrophage-stimulating protein receptor (Homo sapiens) (UniProt Q04912); assay: Inhibition of MST1R at 3 uM
[31] = biological target: Serine/threonine-protein kinase D2 (Homo sapiens) (UniProt Q9BZL6); assay: Inhibition of PRKD2 at 3 uM
Chain of Serine/threonine-protein kinase D2 (Homo sapiens) (Q9BZL6 whole entry): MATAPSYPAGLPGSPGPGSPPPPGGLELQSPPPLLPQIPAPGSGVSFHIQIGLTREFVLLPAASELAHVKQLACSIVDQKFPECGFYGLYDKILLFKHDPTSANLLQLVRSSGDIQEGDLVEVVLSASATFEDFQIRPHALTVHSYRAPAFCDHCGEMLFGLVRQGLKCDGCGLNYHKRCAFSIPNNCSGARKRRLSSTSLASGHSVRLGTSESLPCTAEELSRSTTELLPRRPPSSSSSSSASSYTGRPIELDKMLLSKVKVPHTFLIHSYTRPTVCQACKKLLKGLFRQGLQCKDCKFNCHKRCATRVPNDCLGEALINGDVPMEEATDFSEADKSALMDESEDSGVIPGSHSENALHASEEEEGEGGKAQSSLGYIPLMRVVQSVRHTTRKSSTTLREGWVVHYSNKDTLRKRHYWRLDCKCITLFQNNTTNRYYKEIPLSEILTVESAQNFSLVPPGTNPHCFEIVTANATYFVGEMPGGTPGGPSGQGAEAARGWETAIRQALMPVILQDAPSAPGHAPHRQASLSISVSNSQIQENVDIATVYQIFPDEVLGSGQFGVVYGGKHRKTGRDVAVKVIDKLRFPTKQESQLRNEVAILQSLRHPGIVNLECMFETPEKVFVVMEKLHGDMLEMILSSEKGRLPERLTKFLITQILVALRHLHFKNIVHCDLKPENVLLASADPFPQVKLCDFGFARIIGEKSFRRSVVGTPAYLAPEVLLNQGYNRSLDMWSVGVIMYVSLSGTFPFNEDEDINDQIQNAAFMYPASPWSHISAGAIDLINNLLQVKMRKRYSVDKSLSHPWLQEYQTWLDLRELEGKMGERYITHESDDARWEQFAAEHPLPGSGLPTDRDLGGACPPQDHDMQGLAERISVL

[32] = biological target: Protein-tyrosine kinase 6 (Homo sapiens) (UniProt Q13882); assay: Inhibition of PTK6 at 3 uM
[33] = biological target: Ephrin type-A receptor 5 (Homo sapiens) (UniProt P54756); assay: Inhibition of EPHA5 at 3 uM; procedure, shortened: as §1
[34] = biological target: Serine/threonine-protein kinase MRCK gamma (Homo sapiens) (UniProt Q6DT37); assay: Inhibition of DMPK2 at 3 uM
[35] = system: Proto-oncogene tyrosine-protein kinase receptor Ret (Homo sapiens), P07949 [V804M]; assay: Inhibition of RET V804M mutant at 3 uM
[36] = biological target: Casein kinase I isoform gamma-1 (Homo sapiens) (UniProt Q9HCP0); assay: Inhibition of CSNK1G1 at 3 uM
Chain of Casein kinase I isoform gamma-1 (Homo sapiens) (Q9HCP0 whole entry, looked up, canonical isoform): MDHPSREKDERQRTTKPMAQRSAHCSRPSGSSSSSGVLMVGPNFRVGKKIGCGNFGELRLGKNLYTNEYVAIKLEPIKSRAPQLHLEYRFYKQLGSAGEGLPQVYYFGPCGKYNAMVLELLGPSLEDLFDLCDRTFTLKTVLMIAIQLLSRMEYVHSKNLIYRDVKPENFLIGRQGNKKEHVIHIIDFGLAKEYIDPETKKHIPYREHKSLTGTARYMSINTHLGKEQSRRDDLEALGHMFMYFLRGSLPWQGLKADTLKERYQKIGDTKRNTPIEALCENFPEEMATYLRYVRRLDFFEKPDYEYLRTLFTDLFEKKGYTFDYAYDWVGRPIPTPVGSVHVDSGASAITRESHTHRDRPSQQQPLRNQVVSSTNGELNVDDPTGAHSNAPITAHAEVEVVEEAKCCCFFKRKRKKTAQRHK

[37] = biological target: Non-receptor tyrosine-protein kinase TNK1 (Homo sapiens) (UniProt Q13470); assay: Inhibition of TNK1 at 3 uM
[38] = biological target: Dual specificity tyrosine-phosphorylation-regulated kinase 1B (Homo sapiens) (UniProt Q9Y463); assay: Inhibition of DYRK1B at 3 uM
[39] = biological target: Activin receptor type-2A (Homo sapiens) (UniProt P27037); assay: Inhibition of ACVR2A at 3 uM
[40] = biological target: Atypical kinase COQ8A, mitochondrial (Homo sapiens) (UniProt Q8NI60); assay: Inhibition of ADCK3 at 3 uM
[41] = biological target: Mitogen-activated protein kinase 14 (Homo sapiens) (UniProt Q16539); assay: Inhibition of p38-alpha at 3 uM
[42] = biological target: Cytoplasmic tyrosine-protein kinase BMX (Homo sapiens) (UniProt P51813); assay: Inhibition of BMX at 3 uM
[43] = biological target: Tyrosine-protein kinase ABL2 (Homo sapiens) (UniProt P42684); assay: Inhibition of ABL2 at 3 uM
[44] = biological target: Insulin-like growth factor 1 receptor (Homo sapiens) (UniProt P08069); assay: Inhibition of IGF1R at 3 uM

With `CN(C)CCOc1cc(-c2cn[nH]c2)ccc1NC(=O)C1COc2ccccc2O1` (centres undefined) [SR-3677] as the compound, how does the inhibition [1] read?
Its inhibition is under 10%.

What about the inhibition [2] of the same compound?
The inhibition was under 10%.

What about the inhibition [3] of the same compound?
The inhibition was under 10%.

And the inhibition [4]?
The inhibition was under 10%.

And the inhibition [5]?
The inhibition was under 10%.

And the inhibition [6]?
The inhibition was under 10%.

And the inhibition [7]?
Its inhibition is under 10%.

And the inhibition [8]?
Its inhibition is under 10%.

What about the inhibition [9] of the same compound?
The inhibition was under 10%.

And the inhibition [10]?
Its inhibition is under 10%.

What about the inhibition [11] of the same compound?
The inhibition was under 10%.

What about the inhibition [12] of the same compound?
The inhibition was under 10%.

What about the inhibition [13] of the same compound?
Its inhibition is under 10%.

What about the inhibition [14] of the same compound?
The inhibition was under 10%.

What about the inhibition [15] of the same compound?
The inhibition was -4%.

And the inhibition [16]?
The inhibition was 7%.

What about the inhibition [17] of the same compound?
The inhibition was under 10%.

What about the inhibition [18] of the same compound?
Its inhibition is -3%.

What about the inhibition [19] of the same compound?
Its inhibition is under 10%.

What about the inhibition [20] of the same compound?
Its inhibition is -1%.

And the inhibition [21]?
Its inhibition is under 10%.

What about the inhibition [22] of the same compound?
Its inhibition is under 10%.

What about the inhibition [23] of the same compound?
Its inhibition is under 10%.

And the inhibition [24]?
The inhibition was under 10%.

And the inhibition [25]?
The inhibition was under 10%.

And the inhibition [26]?
The inhibition was under 10%.

And the inhibition [27]?
The inhibition was under 10%.

And the inhibition [28]?
The inhibition was under 10%.

What about the inhibition [29] of the same compound?
The inhibition was under 10%.

What about the inhibition [30] of the same compound?
The inhibition was under 10%.

What about the inhibition [31] of the same compound?
The inhibition was under 10%.

And the inhibition [32]?
The inhibition was under 10%.

What about the inhibition [33] of the same compound?
The inhibition was under 10%.

What about the inhibition [34] of the same compound?
Its inhibition is under 10%.

And the inhibition [35]?
The inhibition was under 10%.

What about the inhibition [36] of the same compound?
Its inhibition is under 10%.

And the inhibition [37]?
The inhibition was under 10%.

And the inhibition [38]?
The inhibition was under 10%.

And the inhibition [39]?
The inhibition was under 10%.

What about the inhibition [40] of the same compound?
Its inhibition is under 10%.

And the inhibition [41]?
The inhibition was under 10%.

What about the inhibition [42] of the same compound?
The inhibition was under 10%.

What about the inhibition [43] of the same compound?
Its inhibition is under 10%.

What about the inhibition [44] of the same compound?
The inhibition was under 10%.
